In article PMC10955609 (Clinical and Translational Science, 2024):

Tests used:
IL-1β-induced cytokines = conditions: upregulation in comparison with vehicle control also reported; cited from earlier work
[1] = tested on: imiquimod (IMQ)-induced skin inflammation (TLR7 activation); experiment: IMQ skin challenge: skin perfusion; format: in vivo, human; conditions: for Erythema: GMR of treatment effect vs. placebo (90% CrI): same dosing; for Clinical evaluation of skin reactions (visual grading): vs placebo
In short: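 Healthy men (12 per arm) took test compound (120 or 100 mg), placebo or prednisolone 20 mg b.i.d. orally for 7 days. From Day 3, 5% imiquimod cream (100 mg) went daily on tape-stripped back skin under 12-mm occlusion chambers for 3 days. Erythema (3D imaging), LSCI perfusion and CEA were read at baseline, 24, 48 and 72 h. Bayesian repeated-measures ANCOVA used log-transformed change from baseline.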

[2] = tested on: imiquimod (IMQ)-induced skin inflammation (TLR7 activation); experiment: Skin suction blister fluid analysis after IMQ challenge; format: in vivo, human; conditions: for Responses of CD8+ T cells and dendritic cells in suction blister fluid: 72 h after start of IMQ challenge; for IMQ-driven IP-10 and MxA in skin suction blister exudate: analysis on Day 6
In short: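 Suction blisters were raised by negative-pressure device on imiquimod-inflamed back skin at baseline and 24, 48 and 72 h after challenge start. Subjects were healthy men, 12 per arm, on oral twice-daily treatment begun 2 days before challenge. Blister fluid was analysed for immune cell subsets by flow cytometry and for cytokines/chemokines by multiplex immunoassay.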

[3] = tested on: LPS-driven systemic inflammation (TLR4 activation); experiment: Systemic intravenous LPS challenge; format: in vivo, human; conditions: for Anti-inflammatory cytokine IL-10 after LPS challenge / IL-6 (blood): GMR of treatment effect vs. placebo (90% CrI) / TNF-α (blood): GMR of treatment effect vs. placebo (90% CrI) / Suppression of circulating TNF-α response vs. placebo / LPS-induced increases in IL-8, CRP and procalcitonin: i.v. LPS challenge; for Anti-inflammatory cytokine IL-10 after LPS challenge / LPS-driven increases in systolic blood pressure and pulse rate: compared with placebo; for IL-6 (blood): GMR of treatment effect vs. placebo (90% CrI) / TNF-α (blood): GMR of treatment effect vs. placebo (90% CrI): same dosing; for Mild increase in core temperature after LPS: 2–6 h after i.v. LPS challenge; for Suppression of circulating TNF-α response vs. placebo: averaged 0.5 to 6 h after LPS; for LPS-induced increases in IL-8, CRP and procalcitonin: vs placebo
In short: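 On Day 7 of twice-daily oral treatment (12 healthy men per arm), purified E. coli O113 LPS 1 ng/kg in glucose 2.5%–NaCl 0.45% was given as a 2-min i.v. infusion. Hydration infusion ran from 2 h before to 6 h after. Cytokines, acute phase proteins, leukocytes, pulse, blood pressure and temperature were followed from 0.5 to 24 h. Bayesian repeated-measures ANCOVA gave GMR vs placebo (90% CrI).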

[4] = tested on: LPS (TLR4 agonist)-driven cytokine release in whole blood; experiment: Ex vivo whole blood challenge with LPS; format: cell-based, human
In short: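 Blood was drawn from healthy men, 12 per arm, at two baselines (Day −1, Day 1) and on Day 6 of oral twice-daily dosing. Challenges were run in duplicate at 37°C for 24 h: LPS 0.1 ng/mL or R848 0.35 μg/mL in prefilled culture tubes, and IL-1β 125 ng/mL in sodium heparin tubes. Supernatant cytokines were measured by multiplex immunoassay.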

[5] = PK in plasma and skin suction blister fluid; format: in vivo, human; conditions: for Individual suction blister fluid versus plasma ratio, geometric mean (CV): Day 6; for Total concentration in blister fluid, geometric mean (CV): Day 6, 2–4 h after drug intake, unchallenged skin
In short: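 Healthy men, 12 per arm, took test compound orally twice daily for 7 days. Total drug was measured in plasma and suction blister fluid on Day 6, […], and reported as geometric mean (CV). Blister-fluid-to-plasma ratios were calculated per subject.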

Safety monitoring = format: in vivo, human; conditions: safety analysis set; BAY groups N = 13, prednisolone N = 12; 7 days b.i.d.
[6] = tested on: LPS (TLR4)-driven TNF-α release in whole blood; conditions: 120 mg b.i.d. BAY1834845, 100 mg b.i.d. BAY1830839; ref multiple ascending dose phase I studies; cited from earlier work
[7] = tested on: imiquimod (IMQ)-induced psoriasis; conditions: mice, compared with vehicle; cited from earlier work
[8] = 120 mg b.i.d. BAY1834845, 100 mg b.i.d. BAY1830839; ref multiple ascending dose phase I studies; cited from earlier work

Row | Individual suction blister fluid versus plasma ratio, geometric mean (CV) [5] | Total concentration in blister fluid, geometric mean (CV) [5] | SMILES | Erythema: GMR of treatment effect vs. placebo (90% CrI) [1] | Responses of CD8+ T cells and dendritic cells in suction blister fluid [2] | IMQ-driven IP-10 and MxA in skin suction blister exudate [2] | Anti-inflammatory cytokine IL-10 after LPS challenge [3] | IL-6 (blood): GMR of treatment effect vs. placebo (90% CrI) [3] | TNF-α (blood): GMR of treatment effect vs. placebo (90% CrI) [3] | Clinical evaluation of skin reactions (visual grading) [1] | Mild increase in core temperature after LPS [3] | LPS-driven increases in systolic blood pressure and pulse rate [3] | Suppression of circulating TNF-α response vs. placebo [3] [%] | LPS-induced increases in IL-8, CRP and procalcitonin [3] | Inhibition of TLR4-driven IL-6 in ex vivo whole blood challenge [4] | Inhibition of TLR4-driven TNF-α in ex vivo whole blood challenge [4] | Mean suppression of TNFα (TLR4-cytokine release in ex vivo whole blood assay) [6] [%] | Severity of psoriasis-like lesions; extent of erythema, skin thickening and scaling [7] | Systemic exposure [8] | other results
1 | – | – | CC[C@@H]1[C@H](F)C(=O)N[C@@H]1COc1nccc2cc(C(N)=O)c(OC)cc12 [PF‐06650833] | – | – | – | – | – | – | – | – | – | – | – | – | – | – | – | – | Effects on IL-1β-induced cytokines (IL-1β-induced cytokines): weak effects
2 | – | – | C[C@]12C=CC(=O)C=C1CC[C@@H]1[C@@H]2[C@@H](O)C[C@@]2(C)[C@H]1CC[C@]2(O)C(=O)CO [Prednisolone, prednisolone, reference compound] | 0.86 (0.69, 1.02) | suppressed | strongly suppressed | induced | 0.31 (0.21, 0.41) | 0.31 (0.20, 0.41) | – | – | – | – | – | – | – | – | – | – | Erythema: GMR of treatment effect vs. placebo (90% CrI) ([1]; listed as prednisolone): 0.86; Responses of NK cells and classical monocytes in suction blister fluid ([2]; 72 h post-challenge, after preceding increase up to 48 h): markedly suppressed
3 | 0.59 (16.2%) | 3.0 (28.3%) mg/L | CC(C)(O)CCn1cc2cc(NC(=O)c3cccc(C(F)(F)F)n3)c(C(C)(C)O)cc2n1 [BAY1830839] | 0.83 | suppressed | strongly suppressed | did not lead to an increase | 0.26 (0.17, 0.34) | 0.14 (0.09, 0.19) | less severe inflammatory reaction | without suppressing | suppressed | ≥ 80 | inhibited | 73% | 75% | 70 | significantly reduced | 4.3 (42.8%) mg/L | Erythema: GMR of treatment effect vs. placebo (90% CrI) ([1]; listed as BAY 1830839): 0.83 (0.67, 0.99); Any treatment-emergent AE (Safety monitoring): 8 (61.5%) n (%) of participants
4 | 0.43 (22.7%) | 2.6 (32.3%) mg/L | CC(C)(O)c1cc2nn(CCS(C)(=O)=O)cc2cc1NC(=O)c1cccc(C(F)(F)F)n1 [BAY1834845, zabedosertib] | 0.75 | suppressed | strongly suppressed | did not lead to an increase | 0.27 (0.18, 0.36) | 0.20 (0.13, 0.27) | less severe inflammatory reaction | without suppressing | suppressed | ≥ 80 | inhibited | approximately 50% | approximately 50% | 40 | significantly reduced | 5.2 (19.4%) mg/L | Erythema: GMR of treatment effect vs. placebo (90% CrI) ([1]; listed as BAY 1834845): 0.75 (0.60, 0.89)
